Test results as given in ChEMBL document CHEMBL4038265, “Antiprotozoal Activity-Based Profiling of a Dichloromethane Extract from Anthemis nobilis Flowers” (J Nat Prod, 2017).

Tests used:
[1] = system: Trypanosoma brucei rhodesiense; test: Antiprotozoal activity against bloodstream form of Trypanosoma brucei rhodesiense STIB900 after 72 hrs by Alamar Blue assay; format: functional; conditions: STIB900, 72 h
Trypanosoma cruzi = test: Antiprotozoal activity against Trypanosoma cruzi Tulahuen C4 infected in rat L6 cells after 96 hrs by beta-galactosidase reporter gene assay; format: functional, cell-based; conditions: Tulahuen C4, L6, 96 h
Leishmania donovani = test: Antiprotozoal activity against amastigote form of Leishmania donovani MHOM/ET/67/L82 after 72 hrs by Alamar Blue assay; format: functional; conditions: MHOM/ET/67/L82, 72 h
Plasmodium falciparum = test: Antiprotozoal activity against erythrocytic stage of Plasmodium falciparum NF54 after 48 hrs by [3H]- hypoxanthine incorporation assay; format: functional
L6 = test: Cytotoxicity against rat L6 cells after 72 hrs by Alamar Blue assay; format: cell-based; conditions: L6, 72 h
In short: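 Rat L6 cytotoxicity IC50 values (μM) are averages of three independent assays.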

[2] = Selectivity index, ratio of IC50 for rat L6 cells to IC50 for bloodstream form of Trypanosoma brucei rhodesiense STIB900; format: toxicity; conditions: read-out: Ratio IC50
[3] = Selectivity index, ratio of IC50 for rat L6 cells to IC50 for Trypanosoma cruzi Tulahuen C4; format: toxicity; conditions: read-out: Ratio IC50
[4] = Selectivity index, ratio of IC50 for rat L6 cells to IC50 for amastigote form of Leishmania donovani MHOM/ET/67/L82; format: toxicity; conditions: read-out: Ratio IC50
[5] = Selectivity index, ratio of IC50 for rat L6 cells to IC50 for erythrocytic stage of Plasmodium falciparum NF54; format: toxicity; conditions: read-out: Ratio IC50

| IC50 [1] | IC50 (Trypanosoma cruzi) | IC50 (Plasmodium falciparum) | SMILES | IC50 (Leishmania donovani) | IC50 (L6) | selectivity ratio [2] | selectivity ratio [3] | selectivity ratio [4] | selectivity ratio [5] |
| --- | --- | --- | --- | --- | --- | --- | --- | --- | --- |
| 0.4 µM | 9.8 µM | 1.9 µM | C=C1C(=O)O[C@H]2/C=C(/C)[C@@H](O)C/C=C(\C=O)C[C@H](OC(=O)/C(C)=C\C)[C@@H]12 | 1.6 µM | 1.8 µM | 3.9 | 0.2 | 1.1 | 0.9 |
| 0.42 µM | 5 µM | 2 µM | C=C(C[C@H](OC(=O)/C(C)=C\C)[C@@H]1C(=C)C(=O)O[C@H]1/C=C(\C)C=O)C(C)=O | 0.38 µM | 1.8 µM | 4.3 | 0.3 | 4.7 | 0.9 |
| 0.4 µM | 2.8 µM | 1.9 µM | C=C1C[C@H](OC(=O)/C(C)=C\C)[C@H]2C(=C)C(=O)O[C@H]2/C=C(/C)[C@@H](O)CC1=O | 0.5 µM | 1.5 µM | 3.9 | 0.5 | 3.1 | 0.8 |
| 1.2 µM | 11.3 µM | 2.2 µM | C=C1C(=O)O[C@@H](/C=C(\C)C=O)[C@@H]1[C@H](/C=C(/C)C(C)=O)OC(=O)/C(C)=C\C | 0.5 µM | 5.2 µM | 4.3 | 0.5 | 11.2 | 2.3 |
| – | – | – | COc1cc([C@@H]2c3cc4c(cc3[C@H](O)[C@H]3COC(=O)[C@H]23)OCO4)cc(OC)c1OC [PODOFILOX] | – | 0.016 µM | – | – | – | – |
| 1.4 µM | 26.1 µM | 9.6 µM | C=C1C(=O)O[C@H]2/C=C(/C)[C@@H](O)C[C@@H](O)/C(C)=C\[C@H](OC(=O)/C(C)=C\C)[C@@H]12 | 8.4 µM | 5.3 µM | 3.9 | 0.2 | 0.6 | 0.5 |
| 1.2 µM | 7.3 µM | 3 µM | C=C1C(=O)O[C@H]2/C=C(/C)[C@@H](O)C[C@@H]3O[C@]3(C)C[C@H](OC(=O)/C(C)=C/C)[C@@H]12 | 2.7 µM | 5.3 µM | 4.5 | 0.7 | 1.9 | 1.8 |
| 0.61 µM | 29.3 µM | 7.8 µM | C=C1C(=O)O[C@H]2/C=C(/C)[C@@H](O)C[C@H](O)C(=C)C[C@H](OC(=O)/C(C)=C\C)[C@@H]12 | 13.2 µM | 5.1 µM | 8.3 | 0.2 | 0.4 | 0.6 |
| 1.3 µM | 10.9 µM | 8.5 µM | C=C1C(=O)O[C@H]2[C@H]1[C@@H](OC(=O)/C(C)=C\C)CC(=C)[C@@H]1C=C[C@@](C)(O)[C@H]21 | 0.8 µM | 5.8 µM | 4.4 | 0.6 | 7.2 | 0.68 |
| 2.1 µM | 11.3 µM | 3.1 µM | C=C1C(=O)O[C@H]2/C=C(/C)[C@@H](O)C/C=C(\C)C[C@H](OC(=O)/C(C)=C\C)[C@@H]12 | 2.7 µM | 4.9 µM | 2.4 | 0.4 | 1.8 | 1.6 |
| 0.08 µM | 37.3 µM | 4.7 µM | C=C1C(=O)O[C@@H]2/C=C(/C)[C@@H]3C[C@H](O)[C@@](CO)(C[C@H](OC(=O)/C(C)=C\C)[C@@H]12)O3 | 9.8 µM | 5.1 µM | 63.1 | 0.1 | 0.5 | 1.1 |
| 0.36 µM | 26.7 µM | 6.2 µM | C=C1C(=O)O[C@H]2/C=C(/C)[C@@H](O)C[C@H](O)C(=C)C[C@H](OC(=O)/C(C)=C/C)[C@@H]12 | 5.3 µM | 5.1 µM | 14.1 | 0.2 | 1 | 0.8 |
| – | – | – | CCCCCCCCCCCCCCCCOP(=O)([O-])OCC[N+](C)(C)C [MILTEFOSINE] | 0.13 µM | – | – | – | – | – |
| 0.88 µM | 31.1 µM | 7.9 µM | C=C1C(=O)O[C@H]2/C=C(/C)[C@H](O)C[C@H](O)C(=C)C[C@H](OC(=O)/C(C)=C\C)[C@@H]12 | 23 µM | 7.3 µM | 8.3 | 0.2 | 0.3 | 0.9 |
| 4.6 µM | 4.2 µM | – | C=C(C)C(=O)O[C@H]1C/C(C)=C/C[C@H](O)/C(C)=C\[C@@H]2OC(=O)C(=C)[C@@H]21 | – | 28.2 µM | 6.1 | 6.1 | – | – |

| SMILES | IC50 [1] | IC50 (Trypanosoma cruzi) | IC50 (Plasmodium falciparum) | IC50 (Leishmania donovani) | IC50 (L6) | selectivity ratio [2] | selectivity ratio [3] | selectivity ratio [4] | selectivity ratio [5] |
| --- | --- | --- | --- | --- | --- | --- | --- | --- | --- |
| O=C(Cn1ccnc1[N+](=O)[O-])NCc1ccccc1 [BENZNIDAZOLE] | – | 2 µM | – | – | – | – | – | – | – |
